Test results as given in ChEMBL document CHEMBL1165950, “Design and synthesis of new potent anticancer pyrazoles with high FLT3 kinase inhibitory selectivity” (Bioorg Med Chem, 2010).

How the values were obtained:
Type in all cases: functional
[1] = test system: HCT-15; experiment: Cytotoxicity against human HCT15 cells assessed as cell growth at 0.01 uM after 48 hrs by sulforhodamine B assay; conditions: HCT-15, 48 h, read-out: Activity
[2] = test system: T47D; experiment: Cytotoxicity against human T47D cells assessed as cell growth at 100 nM after 48 hrs by sulforhodamine B assay; conditions: read-out: Activity
[3] = test system: COLO 205; experiment: Cytotoxicity against human COLO205 cells assessed as cell growth at 0.01 uM after 48 hrs by sulforhodamine B assay; conditions: COLO 205, 48 h, read-out: Activity
Method in brief: (§1)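 NCI-60 five-dose screen. Cells were grown in RPMI 1640 with 5% FBS and 2 mM L-glutamine, plated at 5000–40,000 cells/well and preincubated for 24 h. Time-zero plates were TCA-fixed. DMSO-solubilized drug was added at five concentrations (10-fold or ½-log serial dilutions) for 48 h at 37 °C, 5% CO2. Cells were TCA-fixed, stained with 0.4% SRB and read at 515 nm. Percent growth used time-zero, control and test absorbances.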

[4] = test system: NCI-H322M; experiment: Cytotoxicity against human NCI-H322M cells assessed as cell growth at 0.01 uM after 48 hrs by sulforhodamine B assay; conditions: read-out: Activity
[5] = test system: MOLT-4; experiment: Cytotoxicity against human MOLT4 cells assessed as cell growth at 10 uM after 48 hrs by sulforhodamine B assay; conditions: MOLT-4, 48 h, read-out: Activity
[6] = test system: MDA-MB-468; experiment: Cytotoxicity against human MDA-MB-468 cells assessed as cell growth at 0.01 uM after 48 hrs by sulforhodamine B assay; conditions: MDA-MB-468, 48 h, read-out: Activity
[7] = test system: HT-29; experiment: Cytotoxicity against human HT-29 cells assessed as cell growth at 100 nM after 48 hrs by sulforhodamine B assay; conditions: HT-29, 48 h, read-out: Activity
[8] = test system: SK-MEL-2; experiment: Cytotoxicity against human SK-MEL-2 cells assessed as cell growth at 0.001 uM after 48 hrs by sulforhodamine B assay; conditions: SK-MEL-2, 48 h, read-out: Activity
[9] = test system: A549; experiment: Cytotoxicity against human A549 cells assessed as cell growth at 10 uM after 48 hrs by sulforhodamine B assay; conditions: A549, 48 h, read-out: Activity; method in brief: as §1
[10] = test system: K562; experiment: Growth inhibition of human K562 cells after 48 hrs by sulforhodamine B assay; conditions: K562, 48 h
Method in brief: (§2)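 NCI 60-cell screen, five-dose mode. Cells grown in RPMI 1640 with 5% FBS and 2 mM L-glutamine and plated at 5000-40,000 cells/well according to doubling time. After 24 h preincubation, a Tz plate was TCA-fixed. Five concentrations (10-fold or 1/2 log dilutions) were applied for 48 h at 37 °C. SRB staining read at 515 nm. IC50 taken from [(Ti-Tz)/(C-Tz)]×100 = 50.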

[11] = test system: MDA-MB-231; experiment: Cytotoxicity against human MDA-MB-231 cells assessed as cell growth at 100 nM after 48 hrs by sulforhodamine B assay; conditions: MDA-MB-231, 48 h, read-out: Activity
[12] = test system: CCRF-CEM; experiment: Cytotoxicity against human CCRF-CEM cells assessed as cell growth at 1 uM after 48 hrs by sulforhodamine B assay; conditions: read-out: Activity; method in brief: as §1
[13] = test system: HL-60(TB); experiment: Cytotoxicity against human HL-60(TB) cells assessed as cell growth at 0.001 uM after 48 hrs by sulforhodamine B assay; conditions: HL-60, 48 h, read-out: Activity
Method in brief: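 NCI 60-cell panel. Cells are grown in RPMI 1640 with 5% FBS and 2 mM L-glutamine, seeded at 5000–40,000 cells/well according to doubling time, and preincubated 24 h. Time-zero plates are TCA-fixed. Compound from DMSO stock is given at five 10-fold or 1/2-log concentrations for 48 h at 37 °C, 5% CO2. Suspension cells are fixed with 80% TCA (final 16%) and SRB-stained, with absorbance at 515 nm. Percent growth is derived from Tz, control and test readings.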

[14] = test system: MDA-MB-468; experiment: Growth inhibition of human MDA-MB-468 cells after 48 hrs by sulforhodamine B assay; conditions: MDA-MB-468, 48 h; method in brief: as §2
[15] = Cytotoxicity against human RPMI8266 cells assessed as cell growth at 1 uM after 48 hrs by sulforhodamine B assay; conditions: read-out: Activity
[16] = test system: CCRF-CEM; experiment: Cytotoxicity against human CCRF-CEM cells assessed as cell growth at 0.01 uM after 48 hrs by sulforhodamine B assay; conditions: read-out: Activity; method in brief: as §1
[17] = test system: SNB-19; experiment: Cytotoxicity against human SNB19 cells assessed as cell growth at 0.001 uM after 48 hrs by sulforhodamine B assay; conditions: SNB-19, 48 h, read-out: Activity
[18] = test system: A549; experiment: Cytotoxicity against human A549 cells assessed as cell growth at 0.01 uM after 48 hrs by sulforhodamine B assay; conditions: A549, 48 h, read-out: Activity; method in brief: as §1
[19] = test system: ACHN; experiment: Cytotoxicity against human ACHN cells assessed as cell growth at 1 uM after 48 hrs by sulforhodamine B assay; conditions: read-out: Activity; method in brief: as §1
[20] = test system: MDA-MB-231; experiment: Cytotoxicity against human MDA-MB-231 cells assessed as cell growth at 10 uM after 48 hrs by sulforhodamine B assay; conditions: MDA-MB-231, 48 h, read-out: Activity
[21] = test system: SNB-19; experiment: Cytotoxicity against human SNB19 cells assessed as cell growth at 10 uM; conditions: read-out: Activity
Method in brief: (§3)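 NCI-60 screen: cells grown in RPMI 1640 with 5% FBS and 2 mM L-glutamine, plated at 5000–40,000 cells/well according to doubling time, and preincubated 24 h at 37 °C, 5% CO2. The single 10 µM dose (DMSO stock) was added, then incubated 48 h. Cells were TCA-fixed and stained with 0.4% SRB, read at 515 nm, and growth % calculated against time-zero and control plates.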

[22] = test system: A549; experiment: Cytotoxicity against human A549 cells assessed as cell growth at 10 uM; conditions: read-out: Activity
Method in brief: (§4)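 Single-dose NCI-60 screen at 10 µM. Cells were grown in RPMI 1640 with 5% FBS and 2 mM L-glutamine, then treated for 48 h at 37 °C. Protein was measured by SRB staining with absorbance at 515 nm. Percentage growth was recorded, and inhibition percentage was calculated as 100 minus growth percentage.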

[23] = test system: ACHN; experiment: Cytotoxicity against human ACHN cells assessed as cell growth at 10 uM; conditions: read-out: Activity; method in brief: as §4
[24] = test system: EKVX; experiment: Cytotoxicity against human EKVX cells assessed as cell growth at 1 uM after 48 hrs by sulforhodamine B assay; conditions: read-out: Activity
[25] = test system: MDA-MB-231; experiment: Growth inhibition of human MDA-MB-231 cells after 48 hrs by sulforhodamine B assay; conditions: MDA-MB-231, 48 h; method in brief: as §2
[26] = test system: SNB-19; experiment: Cytotoxicity against human SNB19 cells assessed as cell growth at 0.01 uM after 48 hrs by sulforhodamine B assay; conditions: SNB-19, 48 h, read-out: Activity
[27] = test system: DU-145; experiment: Cytotoxicity against human DU145 cells assessed as cell growth at 100 nM after 48 hrs by sulforhodamine B assay; conditions: DU-145, 48 h, read-out: Activity
[28] = test system: MOLT-4; experiment: Cytotoxicity against human MOLT4 cells assessed as cell growth at 10 uM; conditions: read-out: Activity; method in brief: as §3
[29] = test system: HOP-92; experiment: Cytotoxicity against human HOP92 cells assessed as cell growth at 100 nM after 48 hrs by sulforhodamine B assay; conditions: HOP-92, 48 h, read-out: Activity

Row | SMILES | growth at 0.01 µM [1] [%] | growth at 0.1 µM [2] [%] | growth at 0.01 µM [3] [%] | growth at 0.01 µM [4] [%] | growth at 10 µM [5] [%] | growth at 0.01 µM [6] [%] | growth at 0.1 µM [7] [%] | growth at 0.001 µM [8] [%] | growth at 10 µM [9] [%] | GI50 [10] [µM] | LC50 (50% net cell kill) [10] [µM] | TGI [10] [µM] | growth at 0.1 µM [11] [%] | growth at 1 µM [12] [%] | growth at 0.001 µM [13] [%] | GI50 [14] [µM] | LC50 (concentration giving 50% net cell kill) [14] [µM] | TGI [14] [µM] | growth at 1 µM [15] [%] | growth at 0.01 µM [16] [%] | further results
1 | COc1cc(C)cc(-c2nn(CC#N)cc2-c2ccc(-c3cccc(C(C)=O)c3)nc2)c1 | 100 | 81 | 100 | 91 | 14 | 82 | 99 | 89 | -22 | 0.365 | > 100 | > 100 | 85 | 13 | 94 | 0.275 | 52.3 | 1.49 | 8 | 94 | growth at 0.001 µM [17]: 101%; growth at 0.01 µM [18]: 87%; growth at 1 µM [19]: 24%; growth at 10 µM [20]: 1%; growth at 10 µM [21]: 27.8%; growth at 10 µM [22]: 38.8%; growth at 10 µM [23]: 35.4%; growth at 1 µM [24]: 24%; GI50 [25]: 3.04 µM; LC50 [25]: > 100 µM; TGI [25]: > 100 µM; growth at 0.01 µM [26]: 102%; growth at 0.1 µM [27]: 87%; growth at 10 µM [28]: 28.1%; growth at 0.1 µM [29]: 89%
2 | Cc1cc(O)cc(-c2nn(CC#N)cc2-c2ccnc(-c3ccc(Oc4ccccc4)cc3)c2)c1 | 96 | 84 | 99 | 89 | -21 | 85 | 91 | 91 | -71 | 4.87 | > 100 | 6.02 | 85 | 6 | 96 | 1.79 | 8.28 | 3.85 | -20 | 93 | growth at 0.001 µM [17]: 101%; growth at 0.01 µM [18]: 88%; growth at 1 µM [19]: -4%; growth at 10 µM [20]: -62%; growth at 10 µM [21]: 72.8%; growth at 10 µM [22]: 42%; growth at 10 µM [23]: 37.6%; growth at 1 µM [24]: -4%; GI50 [25]: 2.28 µM; LC50 [25]: 57.7 µM; TGI [25]: 7.33 µM; growth at 0.01 µM [26]: 100%; growth at 0.1 µM [27]: 86%; growth at 10 µM [28]: 30%; growth at 0.1 µM [29]: 70%
